Tests used:
[1] = Volume of distribution at steady state in rat at 0.5 mg/kg by cassette dosing method; type: ADME, organism-based; design: dose 0.5 mg/kg; details: in vivo, read-out: Vdss
[2] = Clearance in rat at 0.5 mg/kg by cassette dosing method; type: ADME, organism-based; design: dose 0.5 mg/kg; details: in vivo
[3] = Metabolic stability in human liver microsomes assessed as compound remaining at 0.5 uM after 10 mins; type: ADME; details: read-out: Stability
In short: (§1)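 Compound at 0.5 μM incubated 10 min with 1 mg/mL human, rat or mouse liver microsomes; percentage of parent remaining reported.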

P2Y purinoceptor 1 [4] = molecular target: T1, P2Y purinoceptor 1 (Homo sapiens, UniProt P47900); test: Antagonist activity at P2Y1 receptor in washed human platelets assessed as 1 uM 2-methylthio-ADP-induced calcium flux by FLIPR assay; type: functional
T1 sequence (P47900 whole entry): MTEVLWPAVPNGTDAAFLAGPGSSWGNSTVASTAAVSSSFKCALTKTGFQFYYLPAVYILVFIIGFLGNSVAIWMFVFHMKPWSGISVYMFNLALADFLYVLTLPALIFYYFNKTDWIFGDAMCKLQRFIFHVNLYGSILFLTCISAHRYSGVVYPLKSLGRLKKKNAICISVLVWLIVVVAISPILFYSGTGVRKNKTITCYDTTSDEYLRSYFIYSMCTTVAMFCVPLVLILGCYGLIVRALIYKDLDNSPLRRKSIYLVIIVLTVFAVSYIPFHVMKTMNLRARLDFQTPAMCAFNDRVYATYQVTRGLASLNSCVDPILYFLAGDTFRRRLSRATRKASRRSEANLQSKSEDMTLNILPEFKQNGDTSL

[5] = Metabolic stability in mouse liver microsomes assessed as compound remaining at 0.5 uM after 10 mins; type: ADME; details: read-out: Stability; in short: as §1
[6] = Metabolic stability in rat liver microsomes assessed as compound remaining at 0.5 uM after 10 mins; type: ADME; details: read-out: Stability; in short: as §1
[7] = Oral bioavailability in rat at 0.5 mg/kg by cassette dosing method; type: ADME, organism-based; details: in vivo
P2Y purinoceptor 1 [8] = molecular target: T1, P2Y purinoceptor 1; test: Antagonist activity at P2Y1 receptor in platelet-enriched human plasma assessed as 10 uM ADP-induced platelet aggregation at 40 uM preincubated for 1 min followed by ADP induction measured at 5 mins by aggregometric analysis; type: cell-free

CC(C)CN1CCCC1c1ccc(NC(=O)Nc2ccccc2N2CC(C)(C)c3c(-c4ccc(F)cc4)ccc(O)c32)cc1 (stereo not drawn)
Vd [1]: 9.8 L/kg
clearance [2]: 34 mL/min/kg
remaining at 10 min, 0.5 µM [3]: 58%
IC50 (P2Y purinoceptor 1 [4]): 0.02 nM
remaining at 10 min, 0.5 µM [5]: 53%
remaining at 10 min, 0.5 µM [6]: 39%
bioavailability [7]: 4%

CC1(C)CN(c2ccccc2NC(=O)Nc2nc3ccc(Cl)nc3s2)c2c(O)ccc(-c3ccc(F)cc3)c21
remaining at 10 min, 0.5 µM [3]: 75%
IC50 (P2Y purinoceptor 1 [4]): 0.13 nM
remaining at 10 min, 0.5 µM [5]: 65%
remaining at 10 min, 0.5 µM [6]: 74%

CC1(C)CN(c2ccccc2NC(=O)Nc2ccc(OC(F)(F)F)cc2)c2c(O)ccc(-c3ccccc3)c21
remaining at 10 min, 0.5 µM [3]: 76%
IC50 (P2Y purinoceptor 1 [4]): 0.37 nM
remaining at 10 min, 0.5 µM [5]: 48%
remaining at 10 min, 0.5 µM [6]: 67%

CC1(C)CN(c2ccccc2NC(=O)Nc2ccc(OC(F)(F)F)cc2)c2c(O)c(F)cc(-c3ccc(F)cc3)c21
remaining at 10 min, 0.5 µM [3]: 80%
IC50 (P2Y purinoceptor 1 [4]): 0.45 nM
remaining at 10 min, 0.5 µM [5]: 66%
remaining at 10 min, 0.5 µM [6]: 71%

CC1(C)CN(c2ccccc2NC(=O)Nc2ccc(OC(F)(F)F)cc2)c2c(O)cc(F)c(-c3cc(F)nc(F)c3)c21
remaining at 10 min, 0.5 µM [3]: 75%
IC50 (P2Y purinoceptor 1 [4]): 0.47 nM
remaining at 10 min, 0.5 µM [5]: 75%
remaining at 10 min, 0.5 µM [6]: 80%

CC1(C)CN(c2ccccc2NC(=O)Nc2ccc(OC(F)(F)F)cc2)c2c(O)ccc(-c3ccc(F)c(F)c3)c21
remaining at 10 min, 0.5 µM [3]: 90%
IC50 (P2Y purinoceptor 1 [4]): 1.8 nM
remaining at 10 min, 0.5 µM [5]: 66%
remaining at 10 min, 0.5 µM [6]: 81%

CC1(C)CN(c2ccccc2NC(=O)Nc2ccc(OC(F)(F)F)cc2)c2c(O)ccc(-c3ccc(F)cc3)c21
remaining at 10 min, 0.5 µM [3]: 87%
IC50 (P2Y purinoceptor 1 [4]): 0.33 nM
remaining at 10 min, 0.5 µM [5]: 83%
remaining at 10 min, 0.5 µM [6]: 89%

CC1(C(=O)O)CN(c2ccccc2NC(=O)Nc2nc3ccc(Cl)nc3s2)c2c(O)ccc(Cl)c21 (stereo not drawn)
inhibition (P2Y purinoceptor 1 [8]): 90%

CC(C)(C)CN1CCC2(CC1)CN(c1ccccc1NC(=O)Nc1ccc(OC(F)(F)F)cc1)c1c(O)cc(F)c(-c3ccc(Cl)cc3)c12
Vd [1]: 1.3 L/kg
clearance [2]: 3.7 mL/min/kg
remaining at 10 min, 0.5 µM [3]: 78%
IC50 (P2Y purinoceptor 1 [4]): 0.16 nM
remaining at 10 min, 0.5 µM [5]: 74%
remaining at 10 min, 0.5 µM [6]: 72%
bioavailability [7]: 15%

CC1(C)CN(c2ccccc2NC(=O)Nc2ccc(OC(F)(F)F)cc2)c2c(O)ccc(Cl)c21
remaining at 10 min, 0.5 µM [3]: 66%
IC50 (P2Y purinoceptor 1 [4]): 0.39 nM
remaining at 10 min, 0.5 µM [5]: 58%
remaining at 10 min, 0.5 µM [6]: 57%

CC1(C)CN(c2ccccc2NC(=O)Nc2ccc(OC(F)(F)F)cc2)c2c(O)ccc(-c3ccc(C(F)(F)F)cc3)c21
remaining at 10 min, 0.5 µM [3]: 96%
IC50 (P2Y purinoceptor 1 [4]): 1.51 nM
remaining at 10 min, 0.5 µM [5]: 89%
remaining at 10 min, 0.5 µM [6]: 94%

CC1(C)CN(c2ccccc2NC(=O)Nc2ccc(OC(F)(F)F)cc2)c2c(O)ccc(-c3cc(F)cc(F)c3)c21
remaining at 10 min, 0.5 µM [3]: 63%
IC50 (P2Y purinoceptor 1 [4]): 0.57 nM
remaining at 10 min, 0.5 µM [5]: 64%
remaining at 10 min, 0.5 µM [6]: 59%

CC1(C)CN(c2ccccc2NC(=O)Nc2ccc(OC(F)(F)F)cc2)c2c(O)ccc(-c3ccccc3F)c21
remaining at 10 min, 0.5 µM [3]: 62%
IC50 (P2Y purinoceptor 1 [4]): 0.37 nM
remaining at 10 min, 0.5 µM [5]: 48%
remaining at 10 min, 0.5 µM [6]: 54%

CC1(CC(F)(F)F)CN(c2ccccc2NC(=O)Nc2ccc(OC(F)(F)F)cc2)c2c(O)ccc(Cl)c21 (stereo not drawn)
remaining at 10 min, 0.5 µM [3]: 79%
IC50 (P2Y purinoceptor 1 [4]): 1.96 nM
remaining at 10 min, 0.5 µM [5]: 66%
remaining at 10 min, 0.5 µM [6]: 58%

CC1(C)CN(c2ccccc2NC(=O)Nc2ccc(OC(F)(F)F)cc2)c2c(O)ccc(-c3cccc(F)c3)c21
remaining at 10 min, 0.5 µM [3]: 67%
IC50 (P2Y purinoceptor 1 [4]): 0.15 nM
remaining at 10 min, 0.5 µM [5]: 56%
remaining at 10 min, 0.5 µM [6]: 59%

CC1(C)CN(c2ccccc2NC(=O)Nc2csc(Cl)n2)c2c(O)ccc(-c3ccc(F)cc3)c21
remaining at 10 min, 0.5 µM [3]: 80%
IC50 (P2Y purinoceptor 1 [4]): 0.03 nM
remaining at 10 min, 0.5 µM [5]: 75%
remaining at 10 min, 0.5 µM [6]: 0%

CC1(C)CN(c2ccccc2NC(=O)Nc2ccc(OC(F)(F)F)cc2)c2c(O)ccc(-c3ccc(F)cc3F)c21
remaining at 10 min, 0.5 µM [3]: 81%
IC50 (P2Y purinoceptor 1 [4]): 0.52 nM
remaining at 10 min, 0.5 µM [5]: 79%
remaining at 10 min, 0.5 µM [6]: 72%

CCOC(=O)C1(C)CN(c2ccccc2NC(=O)Nc2ccc(OC(F)(F)F)cc2)c2c(O)ccc(Cl)c21 (stereo not drawn)
IC50 (P2Y purinoceptor 1 [4]): 0.09 nM

CC1(C)CN(c2ccccc2NC(=O)Nc2nc3ccc(Cl)nc3s2)c2c(O)ccc(Cl)c21
IC50 (P2Y purinoceptor 1 [4]): 0.14 nM

CC(C)(C)CN1CCC2(CC1)CN(c1ccccc1NC(=O)Nc1ccc(OC(F)(F)F)cc1)c1c(O)cc(F)c(-c3ccc(F)cc3)c12
Vd [1]: 1 L/kg
clearance [2]: 4.2 mL/min/kg
remaining at 10 min, 0.5 µM [3]: 81%
IC50 (P2Y purinoceptor 1 [4]): 0.09 nM
remaining at 10 min, 0.5 µM [5]: 67%
remaining at 10 min, 0.5 µM [6]: 80%
bioavailability [7]: 17%

CC1(C)CN(c2ccccc2NC(=O)Nc2ccc(OC(F)(F)F)cc2)c2c(O)cc(F)c(-c3cnc(Cl)cn3)c21
remaining at 10 min, 0.5 µM [3]: 77%
remaining at 10 min, 0.5 µM [5]: 67%
remaining at 10 min, 0.5 µM [6]: 83%

CC1(C)CN(c2ccccc2NC(=O)Nc2ccc(OC(F)(F)F)cc2)c2c(O)ccc(-c3ccc(Cl)cc3)c21
remaining at 10 min, 0.5 µM [3]: 84%
IC50 (P2Y purinoceptor 1 [4]): 0.13 nM
remaining at 10 min, 0.5 µM [5]: 78%
remaining at 10 min, 0.5 µM [6]: 83%

CC(C)(C)CN1CCCC1c1ccc(NC(=O)Nc2ccccc2N2CC(C)(C)c3c(-c4ccc(F)cc4)ccc(O)c32)cc1 (stereo not drawn)
remaining at 10 min, 0.5 µM [3]: 45%
IC50 (P2Y purinoceptor 1 [4]): 0.04 nM
remaining at 10 min, 0.5 µM [5]: 52%
remaining at 10 min, 0.5 µM [6]: 34%

CCOC(=O)C1(C)CN(c2ccccc2NC(=O)Nc2nc3ccc(Cl)nc3s2)c2c(O)ccc(Cl)c21 (stereo not drawn)
remaining at 10 min, 0.5 µM [3]: 47%
IC50 (P2Y purinoceptor 1 [4]): 0.05 nM
remaining at 10 min, 0.5 µM [5]: 54%
remaining at 10 min, 0.5 µM [6]: 14%

CC1(C)CN(c2ccccc2NC(=O)Nc2ccc(OC(F)(F)F)cc2)c2c(O)cc(F)c(-c3ncc(F)cn3)c21
remaining at 10 min, 0.5 µM [3]: 41%
IC50 (P2Y purinoceptor 1 [4]): 0.3 nM
remaining at 10 min, 0.5 µM [5]: 42%
remaining at 10 min, 0.5 µM [6]: 61%

CC1(C)CN(c2ccccc2NC(=O)Nc2ccc(OC(F)(F)F)cc2)c2c(O)cc(F)c(-c3ccc(C(F)(F)F)cn3)c21
remaining at 10 min, 0.5 µM [3]: 100%
IC50 (P2Y purinoceptor 1 [4]): 0.57 nM
remaining at 10 min, 0.5 µM [5]: 65%
remaining at 10 min, 0.5 µM [6]: 97%

CC1(C)CN(c2ccccc2NC(=O)Nc2ccc(OC(F)(F)F)cc2)c2c(O)c(F)cc(-c3ccc(Cl)cc3)c21
remaining at 10 min, 0.5 µM [3]: 88%
remaining at 10 min, 0.5 µM [5]: 80%
remaining at 10 min, 0.5 µM [6]: 100%

CC1(C)CN(c2ccccc2NC(=O)Nc2ccc(OC(F)(F)F)cc2)c2c(O)cc(F)c(-c3ccc(C(F)(F)F)nc3)c21
remaining at 10 min, 0.5 µM [3]: 68%
IC50 (P2Y purinoceptor 1 [4]): 0.51 nM
remaining at 10 min, 0.5 µM [5]: 73%
remaining at 10 min, 0.5 µM [6]: 69%

CC1(C)CN(c2ccccc2NC(=O)Nc2ccc(OC(F)(F)F)cc2)c2c(O)cc(F)c(-c3ccc(Cl)s3)c21
remaining at 10 min, 0.5 µM [3]: 92%
IC50 (P2Y purinoceptor 1 [4]): 2.3 nM
remaining at 10 min, 0.5 µM [5]: 88%
remaining at 10 min, 0.5 µM [6]: 79%

Cc1nc(NC(=O)Nc2ccccc2N2CC(C)(C)c3c(-c4ccc(F)cc4)ccc(O)c32)cs1
remaining at 10 min, 0.5 µM [3]: 95%
IC50 (P2Y purinoceptor 1 [4]): 0.08 nM
remaining at 10 min, 0.5 µM [5]: 52%
remaining at 10 min, 0.5 µM [6]: 55%

CC1(CO)CN(c2ccccc2NC(=O)Nc2nc3ccc(Cl)nc3s2)c2c(O)ccc(Cl)c21 (stereo not drawn)
inhibition (P2Y purinoceptor 1 [8]): 72%

CC1(C)CN(c2ccccc2NC(=O)Nc2ccc(OC(F)(F)F)cc2)c2c(O)cc(F)c(-c3ccc(F)cc3)c21
remaining at 10 min, 0.5 µM [3]: 73%
IC50 (P2Y purinoceptor 1 [4]): 0.23 nM
remaining at 10 min, 0.5 µM [5]: 77%
remaining at 10 min, 0.5 µM [6]: 84%

Source: ChEMBL document CHEMBL3352472, “Discovery of 4-aryl-7-hydroxyindoline-based P2Y1 antagonists as novel antiplatelet agents” (J Med Chem, 2014)
